In ChEMBL document CHEMBL1131114 (J Med Chem, 1998):

What was measured:
[1] = target: Sodium-dependent dopamine transporter (Rattus norvegicus, UniProt P23977); assay: Displacement of [3H]WIN-35428(0.5 nM) from Dopamine transporter
Summary of the method: (§1)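 IC50 is taken as inhibition of specific binding. Values are mean ± standard error of three or four experiments, with triplicate determinations at each concentration.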

[2] = target: Norepinephrine transporter (Rattus norvegicus, UniProt Q9WTR4); assay: Inhibition of [3H]nisoxetine (0.5 nM) binding to Noradrenaline transporter; summary of the method: as §1
[3] = target: Sodium-dependent serotonin transporter (Rattus norvegicus, UniProt P31652); assay: Inhibition of [3H]paroxetine (0.2 nM) binding to 5-HT transporter; summary of the method: as §1
Sequence of Sodium-dependent serotonin transporter (P31652 whole entry): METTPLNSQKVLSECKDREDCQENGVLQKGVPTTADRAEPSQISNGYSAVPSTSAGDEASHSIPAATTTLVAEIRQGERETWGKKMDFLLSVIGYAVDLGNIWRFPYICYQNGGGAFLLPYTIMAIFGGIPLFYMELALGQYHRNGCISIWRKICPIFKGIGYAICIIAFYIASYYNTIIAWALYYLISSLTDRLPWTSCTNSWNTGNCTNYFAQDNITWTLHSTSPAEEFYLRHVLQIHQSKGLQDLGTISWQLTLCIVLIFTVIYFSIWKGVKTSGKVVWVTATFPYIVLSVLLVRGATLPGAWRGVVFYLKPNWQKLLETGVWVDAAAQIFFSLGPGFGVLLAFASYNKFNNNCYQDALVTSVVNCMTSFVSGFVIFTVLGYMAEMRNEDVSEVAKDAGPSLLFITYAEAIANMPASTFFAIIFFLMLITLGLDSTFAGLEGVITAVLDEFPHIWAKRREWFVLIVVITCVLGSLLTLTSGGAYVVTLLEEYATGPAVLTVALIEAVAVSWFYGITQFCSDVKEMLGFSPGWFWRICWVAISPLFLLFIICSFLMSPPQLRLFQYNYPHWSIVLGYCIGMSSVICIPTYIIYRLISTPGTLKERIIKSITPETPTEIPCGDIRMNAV

Sequence of Sodium-dependent dopamine transporter (P23977 whole entry): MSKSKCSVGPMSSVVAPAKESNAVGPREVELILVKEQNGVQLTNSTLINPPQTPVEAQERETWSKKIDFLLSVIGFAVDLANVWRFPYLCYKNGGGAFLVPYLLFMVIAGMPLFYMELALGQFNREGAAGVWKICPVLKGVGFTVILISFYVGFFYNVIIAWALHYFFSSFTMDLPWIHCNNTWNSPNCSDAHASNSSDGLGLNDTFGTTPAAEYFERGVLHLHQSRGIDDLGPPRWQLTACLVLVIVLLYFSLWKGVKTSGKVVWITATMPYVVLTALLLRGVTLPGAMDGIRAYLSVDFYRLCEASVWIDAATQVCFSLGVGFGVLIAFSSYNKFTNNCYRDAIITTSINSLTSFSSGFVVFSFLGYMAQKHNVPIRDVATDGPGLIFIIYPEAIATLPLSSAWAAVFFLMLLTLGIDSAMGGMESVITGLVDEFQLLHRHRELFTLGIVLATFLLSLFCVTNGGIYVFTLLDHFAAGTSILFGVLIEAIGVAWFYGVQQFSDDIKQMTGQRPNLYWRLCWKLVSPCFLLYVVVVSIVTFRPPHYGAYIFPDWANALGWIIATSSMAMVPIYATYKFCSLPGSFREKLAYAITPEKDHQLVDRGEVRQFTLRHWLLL
Sequence of Norepinephrine transporter (Q9WTR4 whole entry): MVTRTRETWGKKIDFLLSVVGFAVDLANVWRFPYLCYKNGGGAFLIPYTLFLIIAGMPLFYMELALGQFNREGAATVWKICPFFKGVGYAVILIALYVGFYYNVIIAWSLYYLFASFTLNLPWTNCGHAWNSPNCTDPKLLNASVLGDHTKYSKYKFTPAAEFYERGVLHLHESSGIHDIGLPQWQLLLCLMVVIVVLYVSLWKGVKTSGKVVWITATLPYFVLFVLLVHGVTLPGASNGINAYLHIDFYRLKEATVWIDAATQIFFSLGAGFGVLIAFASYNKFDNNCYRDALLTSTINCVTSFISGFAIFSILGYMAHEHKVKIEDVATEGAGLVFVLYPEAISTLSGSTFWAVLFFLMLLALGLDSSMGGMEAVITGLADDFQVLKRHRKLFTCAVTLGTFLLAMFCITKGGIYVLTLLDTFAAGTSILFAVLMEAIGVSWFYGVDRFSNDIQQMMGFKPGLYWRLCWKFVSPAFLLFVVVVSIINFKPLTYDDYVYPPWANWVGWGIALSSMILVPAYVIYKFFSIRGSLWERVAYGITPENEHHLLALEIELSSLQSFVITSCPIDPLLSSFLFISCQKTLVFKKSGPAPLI

Q: Which results are given for `Fc1ccc([C@@H]2CC3CCC(N3)[C@@H]2COc2ccc3c(c2)OCO3)cc1` (stereo partly specified)?
A: IC50 [1]: 27.6 nM; IC50 [2]: 1690 nM; IC50 [3]: 55.8 nM

Q: `Fc1ccc([C@H]2CC3CCC(N3)[C@@H]2COc2ccc3c(c2)OCO3)cc1` (stereo partly specified) was tested. Which IC50 [1] did it give?
A: 142 nM

Q: And the IC50 [2]?
A: 2500 nM

Q: What about the IC50 [3] of the same molecule?
A: 90 nM

Q: Which results are given for `CN1C2CC[C@@H]1C[C@H](c1ccc(F)cc1)[C@H]2COc1ccc2c(c1)OCO2`?
A: IC50 [1]: 172 nM; IC50 [2]: 26600 nM; IC50 [3]: 52.9 nM

Q: Which IC50 [1] does the source give for `CN1C2CC[C@@H]1[C@H](COc1ccc3c(c1)OCO3)[C@H](c1ccc(F)cc1)C2` here?
A: 1500 nM

Q: And the IC50 [2]?
A: 2920 nM

Q: And the IC50 [3]?
A: 447 nM

Q: Which results are given for `CN1C2CC[C@@H]1[C@@H](COc1ccc3c(c1)OCO3)[C@H](c1ccc(F)cc1)C2`?
A: IC50 [1]: 1050 nM; IC50 [2]: 27600 nM; IC50 [3]: 88.1 nM

Q: With `CN1C2CC[C@@H]1C[C@H](c1ccc(F)cc1)[C@@H]2COc1ccc2c(c1)OCO2` as the molecule, how does the IC50 [1] read?
A: 308 nM

Q: What about the IC50 [2] of the same molecule?
A: 5300 nM

Q: And the IC50 [3]?
A: 294 nM

Q: How did the IC50 [1] turn out when `CN1C2CC[C@@H]1C[C@@H](c1ccc(F)cc1)[C@@H]2COc1ccc2c(c1)OCO2` was run?
A: 3.01 nM

Q: What about the IC50 [2] of the same molecule?
A: 123 nM

Q: What about the IC50 [3] of the same molecule?
A: 422 nM

Q: How did the IC50 [1] turn out when `CN1C2CC[C@@H]1[C@@H](COc1ccc3c(c1)OCO3)[C@@H](c1ccc(F)cc1)C2` was run?
A: 298 nM

Q: What about the IC50 [2] of the same molecule?
A: 12400 nM

Q: And the IC50 [3]?
A: 178 nM

Q: For `Fc1ccc([C@H]2CC3CCC(N3)[C@H]2COc2ccc3c(c2)OCO3)cc1` (stereo in doubt; 4a), which IC50 [1] is on record?
A: 835 nM

Q: And the IC50 [2]?
A: 37400 nM

Q: And the IC50 [3]?
A: 480 nM

Q: How did the IC50 [1] turn out when `Fc1ccc([C@@H]2CC3CCC(N3)[C@H]2COc2ccc3c(c2)OCO3)cc1` (stereo in doubt; 4c) was run?
A: 3.86 nM

Q: What about the IC50 [2] of the same molecule?
A: 14.4 nM

Q: And the IC50 [3]?
A: 5.62 nM

Q: What does the source list for `Fc1ccc([C@@H]2CC3CCC(N3)[C@H]2COc2ccc3c(c2)OCO3)cc1` (stereo in doubt; 4d)?
A: IC50 [1]: 1210 nM; IC50 [2]: 17300 nM; IC50 [3]: 424 nM

Q: `Fc1ccc([C@H]2CC3CCC(N3)[C@H]2COc2ccc3c(c2)OCO3)cc1` (stereo in doubt; 4f) was tested. Which IC50 [1] did it give?
A: 403 nM

Q: And the IC50 [2]?
A: 1990 nM

Q: What about the IC50 [3] of the same molecule?
A: 19 nM
